Tests used:
CHO-AA8 [1] = experiment: Compound was tested for the concentration required to reduce cell survival under hypoxic conditions, using the cell line AA8 in the clonogenic assay.; assay type: functional, Cricetulus griseus
How it was run: (§1)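 Clonogenic assay on early-plateau Chinese hamster cells, grown in spinner flasks (AA8 to 10⁶/mL, UV4 to 6 × 10⁵/mL) and resuspended in fresh medium. Stirred 10 mL suspensions at 10⁶/mL were exposed to drug for 1 h under continuous 5% CO₂ in N₂; cells and drug solutions were pre-equilibrated under gas for 1 h. C₁₀ = concentration (µM) giving 10% survival relative to controls.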

UV4 = experiment: Compound was tested for the concentration required to reduce cell survival under hypoxic conditions, using the cell line UV4 in the clonogenic assay.; assay type: functional, Cricetulus griseus; how it was run: as §1
[2] = Potency in clonogenic assay, defined by hypersensitivity factor calculated for UV4 cells versus AA8 cells [IC50(AA8)/IC50(UV4)]; assay type: functional, Cricetulus griseus
[3] = The ratio of C10 values in air and N2 using AA8 cell line.; assay type: functional, CHO-AA8
How it was run: (§2)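 Stirred early-plateau suspensions (10⁶/mL) of AA8 or UV4 cells were exposed to drug for 1 h under continuous gassing with 5% CO₂ in air or in N₂, after 1 h pre-equilibration, and then plated for clonogenic survival. C₁₀ (10% survival) was found for each gas phase and the ratio C₁₀(air)/C₁₀(N₂) reported.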

[4] = The ratio of C10 values in air and N2 using UV4 cell line.; assay type: functional; how it was run: as §2
[5] = Potency in clonogenic assay defined by Hypersensitivity factor calculated for AA8 cells versus EMT6 cells [IC50(AA8)/IC50 (EMT6)]; assay type: functional
How it was run: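 Aerobic growth-inhibition microassay run in parallel on AA8 (200/well), UV4 (300/well) and murine mammary EMT6 (75/well) cells. After 24 h growth, cells were given 18 h drug exposure in RMEM/5% FBS, washed, grown a further 78 h, and stained with methylene blue. The hypersensitivity factor is IC₅₀(AA8)/IC₅₀(named line), reported as intraexperiment means ± SEM.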

CHO-AA8 [6] = experiment: Inhibition of growth under aerobic conditions in AA8 cells; assay type: functional, cell-based; details: Cricetulus griseus
How it was run: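 Growth-inhibition microassay: AA8 cells, 200 per well, were grown 24 h, then exposed aerobically to drug in RMEM with 5% fetal bovine serum for 18 h and washed three times. After a further 78 h they were stained with methylene blue. IC₅₀ = concentration giving 50% growth inhibition relative to controls; means ± SEM, values without SEM from a single determination.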

CHO-AA8 [7] = experiment: Inhibitory activity against AA8 cell growth in aerobic condition after 4 hr of exposure; assay type: functional, cell-based; details: Cricetulus griseus, CHO-AA8, 4 h

Structure (SMILES)	C10 (CHO-AA8 [1]) [µM]	C10 (UV4) [µM]	Hypersensitivity factor [2]	Ratio [3]	Ratio [4]	Hypersensitivity factor [5]	IC50 (CHO-AA8 [6]) [µM]	IC50 (CHO-AA8 [7]) [µM]
CN(C)CCNC(=O)c1cc(N(CCCl)CCCl)c([N+](=O)[O-])cc1[N+](=O)[O-]	1300	400	3.1	3.1	44	6.7		
O=C(NCC(O)CO)c1cc(N(CCCl)CCCl)c([N+](=O)[O-])cc1[N+](=O)[O-] (stereo unspecified)		3600	3.4		8.6	2.3		
O=C(NCC(O)CO)c1cc([N+](=O)[O-])c(N(CCCl)CCCl)cc1[N+](=O)[O-] (stereo unspecified)			12			3.5	81	
CN(C)CCNC(=O)c1c([N+](=O)[O-])ccc(N(CCCl)CCCl)c1[N+](=O)[O-]	2200	2200	2.7	2.2	116	3	426	
O=C(NCC(O)CO)c1c([N+](=O)[O-])ccc(N(CCCl)CCCl)c1[N+](=O)[O-] (stereo unspecified)			2.7			1.7	652	
NC(=O)c1cc([N+](=O)[O-])c([N+](=O)[O-])cc1N(CCCl)CCCl			0.88			0.43	1.6	
NC(=O)c1c([N+](=O)[O-])ccc(N(CCCl)CCCl)c1[N+](=O)[O-]			>2.6				> 244	
NC(=O)c1cc([N+](=O)[O-])c(N(CCCl)CCCl)cc1[N+](=O)[O-]			2.8			1.9	11	
O=C(NCC(O)CO)c1cc([N+](=O)[O-])c(N(CCCl)CCCl)c([N+](=O)[O-])c1 (stereo unspecified)			0.9			2.3	320	
CN(C)CCNC(=O)c1cc([N+](=O)[O-])cc([N+](=O)[O-])c1N(CCCl)CCCl		1100	13	>2.35	68	2.5	150	
O=C(NCC(O)CO)c1cc([N+](=O)[O-])c([N+](=O)[O-])cc1N(CCCl)CCCl (stereo unspecified)			1.5			1.9	73	
CN(C)CCNC(=O)c1cc([N+](=O)[O-])c([N+](=O)[O-])cc1N(CCCl)CCCl	44	18	1.4	0.098	1.8	3	4	
NC(=O)c1cc(N(CCCl)CCCl)c(NO)cc1[N+](=O)[O-]								180
NC(=O)c1cc([N+](=O)[O-])c(N(CCCl)CCCl)c([N+](=O)[O-])c1			1.5			1.3	97	
CN(C)CCNC(=O)c1ccc(N(CCCl)CCCl)c([N+](=O)[O-])c1[N+](=O)[O-]	140	160	1	0.82	4	1.2	13	
O=C(NCC(O)CO)c1cc([N+](=O)[O-])cc([N+](=O)[O-])c1N(CCCl)CCCl (stereo unspecified)			4.9			1.8	500	
NC(=O)c1cc(N(CCCl)CCCl)c([N+](=O)[O-])cc1[N+](=O)[O-]		3400	6.4		42	1.1		
CN(C)CCNC(=O)c1cc([N+](=O)[O-])c(N(CCCl)CCCl)c([N+](=O)[O-])c1	270	250	1.8	0.96	1.04	2.1	62	
O=C(NCC(O)CO)c1ccc(N(CCCl)CCCl)c([N+](=O)[O-])c1[N+](=O)[O-] (stereo unspecified)			2.3			3	108	
CN(C)CCNC(=O)c1cc([N+](=O)[O-])c(N(CCCl)CCCl)cc1[N+](=O)[O-]	120	12	13	3.2	7.5	5.8	12	
NC(=O)c1cc([N+](=O)[O-])cc([N+](=O)[O-])c1N(CCCl)CCCl			4.3			0.7	73	
NC(=O)c1ccc(N(CCCl)CCCl)c([N+](=O)[O-])c1[N+](=O)[O-]			1			3.1	20	
